ChEMBL document CHEMBL3414569, “Amino acid modified xanthone derivatives: novel, highly promising membrane-active antimicrobials for multidrug-resistant Gram-positive bacterial infections” (J Med Chem, 2015)
In brackets after ≈: the same amount, converted by molar mass. Activity calls are given as the source filed them.

Assays:
[1] = tested on: Staphylococcus aureus; experiment: Antimicrobial activity against methicillin resistant Staphylococcus aureus isolates by broth macrodilution method; format: functional
[2] = tested on: Staphylococcus aureus; experiment: Antimicrobial activity against methicillin resistant Staphylococcus aureus DM21455 in absence of 4% BSA by broth macrodilution method; format: functional
How it was run: (§1)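 Broth macrodilution MIC in Mueller Hinton broth following CLSI guidelines. Inoculum was prepared by direct colony suspension from an 18−20 h tryptic soy agar plate.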

[3] = tested on: Lipid bilayer; experiment: Induction of vesicle leakage in DOPC large unilamellar vesicles assessed as calcein release at 1/64 compound to lipid ratio by fluorescence assay
[4] = tested on: Staphylococcus epidermidis; experiment: Antimicrobial activity against Staphylococcus epidermidis isolates by broth macrodilution method; format: functional
[5] = tested on: Lipid bilayer; experiment: Induction of vesicle leakage in DOPE/DOPG large unilamellar vesicles assessed as calcein release at 1/32 compound to lipid ratio by fluorescence assay; format: functional
How it was run: (§2)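 100 nm LUVs (DOPE/DOPG 75/25 or DOPC) made by film hydration in 80 mM calcein, 50 mM HEPES, 100 mM NaCl, 0.3 mM EDTA, pH 7.4. Then 7 freeze–thaw cycles, 15 extrusions and Sephadex G-50 clean-up. Compound added from DMF (<0.2%) at 50 μM final phospholipid. Fluorescence read at ex 490/em 520 nm for 30 min; 0.1% Triton X-100 set 100% lysis; three independent experiments.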

[6] = tested on: Enterococcus; experiment: Antimicrobial activity against vancomycin-sensitive Enterococcus isolates by broth macrodilution method; format: functional
[7] = tested on: Lipid bilayer; experiment: Induction of vesicle leakage in DOPC large unilamellar vesicles assessed as calcein release at 1/16 compound to lipid ratio by fluorescence assay; format: functional; how it was run: as §2
[8] = Induction of hemolysis in New Zealand white rabbit RBC after 1 hr; format: cell-based, Oryctolagus cuniculus, Erythrocyte; conditions: New Zealand white, red blood cells (RBC)
How it was run: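 Fresh red blood cells isolated from New Zealand white rabbits. Lysis measured over a compound concentration series; HC50 taken as the concentration lysing 50% of RBCs.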

[9] = tested on: Corynebacterium jeikeium; experiment: Antimicrobial activity against Corynebacterium jeikeium isolates by broth macrodilution method; format: functional
[10] = tested on: Staphylococcus aureus; experiment: Antimicrobial activity against methicillin resistant Staphylococcus aureus DM21455 in presence of 4% BSA by broth macrodilution method; format: functional
How it was run: (§3)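 MIC by CLSI broth macrodilution in Mueller Hinton broth, with BSA added to the bacterial suspension at a final 4% w/v. Inoculum was made by direct colony suspension from an 18−20 h tryptic soy agar plate.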

[11] = tested on: Staphylococcus aureus; experiment: Antimicrobial activity against methicillin sensitive Staphylococcus aureus isolates by broth macrodilution method; format: functional
[12] = tested on: Staphylococcus aureus; experiment: Antimicrobial activity against vancomycin-intermediate sensitive Staphylococcus aureus isolates by broth macrodilution method; format: functional
[13] = tested on: Staphylococcus aureus; experiment: Antimicrobial activity against teicoplanin intermediate resistant Staphylococcus aureus isolates by broth macrodilution method; format: functional
[14] = tested on: Listeria monocytogenes; experiment: Antimicrobial activity against Listeria monocytogenes isolates by broth macrodilution method; format: functional
[15] = tested on: Staphylococcus aureus; experiment: Antimicrobial activity against Staphylococcus aureus ATCC 29213 in presence of 4% BSA by broth macrodilution method; format: functional; how it was run: as §3
[16] = Retention time of the compound; format: physicochemical
How it was run: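 Reverse-phase HPLC of 20 μL injections of a 10 μg/mL sample at 1 mL/min. Gradient: 5−55% ACN over 5 min, then 55−95% over 15 min.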

[17] = Selectivity index, ratio of HC50 for induction of hemolysis in New Zealand white rabbit RBC to MIC for Staphylococcus aureus DM09809R
[18] = tested on: Mus musculus; experiment: Toxicity in C57BL6 mouse eye assessed as induction of toxicity related clinical signs at 3 mg/ml applied topically 5 times/day for 4 days; format: organism-based; conditions: in vivo, topical_or_ocular, 96 h
How it was run: (§4)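 Three healthy wild-type C57BL6 mice (6−8 weeks) per treatment received 0.5, 1 or 3 mg/mL compound in 10 mM PBS. Applied topically to the eye 5 times/day for 4 days. Corneal clarity checked daily through day 4 by slit-lamp biomicroscopy; histological sections also inspected.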

[19] = tested on: Mus musculus; experiment: Toxicity in C57BL6 mouse eye assessed as effect on wound closure at 3 mg/ml applied topically 5 times/day for 4 days by slit lamp biomicroscopy; format: organism-based; conditions: in vivo, topical_or_ocular, 96 h
[20] = tested on: Staphylococcus aureus; experiment: Antimicrobial activity against multidrug resistant Staphylococcus aureus isolates by broth macrodilution method; format: functional
[21] = tested on: Staphylococcus aureus; experiment: Antimicrobial activity against Staphylococcus aureus ATCC 29213 by broth macrodilution method; format: functional; how it was run: as §1
[22] = tested on: Mus musculus; experiment: Toxicity in C57BL6 mouse eye assessed as effect on corneal clarity at 3 mg/ml applied topically 5 times/day for 4 days by slit lamp biomicroscopy; format: organism-based, Cornea; conditions: in vivo, topical_or_ocular, 96 h; how it was run: as §4
[23] = tested on: Enterococcus; experiment: Antimicrobial activity against vancomycin-resistant Enterococcus isolates by broth macrodilution method; format: functional
[24] = tested on: Staphylococcus aureus; experiment: Antimicrobial activity against Staphylococcus aureus ATCC 29213 at 0.5 times MIC measured after 17 passages by multistep passage drug resistance selection study relative to wild type Staphylococcus aureus ATCC 29213 before passage; format: functional
How it was run: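 Multipassage selection in S. aureus ATCC29213 across an eight-concentration dilution series. Growth was read after 20−22 h. Bacteria growing at 0.5 × MIC were repassaged into a fresh series, 17 passages in total. Resistance was defined as a more than 4-fold rise over the initial MIC.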

[25] = tested on: Lipid bilayer; experiment: Induction of vesicle leakage in DOPE/DOPG large unilamellar vesicles assessed as calcein release at 1/16 compound to lipid ratio by fluorescence assay; format: functional; how it was run: as §2
[26] = Selectivity index, ratio of HC50 for induction of hemolysis in New Zealand white rabbit RBC to MIC for Bacillus cereus ATCC 11778
[27] = tested on: Staphylococcus aureus; experiment: Antimicrobial activity against Staphylococcus aureus ATCC 29213 infected in mouse cornea infection model assessed as reduction in viable bacterial count at 0.3% solution applied topically 5 times/day dosed 1 day after infection relative to control; format: functional
How it was run: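 Mouse cornea given three superficial 1 mm scratches on one eye under ketamine/xylazine, then 10 μL of S. aureus ATCC 29213 suspension (1 × 10^8 CFU/mL in USP phosphate buffer) applied topically. Treated topically 5 times/day from day 1 postinfection; PBS negative control; 4 mice/group killed on days 1, 2 and 3. Corneas homogenized in 0.9% NaCl with 0.25% BSA, plated in duplicate on TSA (48 h, 35 °C); log10 CFU/cornea.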

[28] = tested on: Mus musculus; experiment: Toxicity in C57BL6 mouse eye assessed as inflammatory response at 3 mg/ml applied topically 5 times/day for 4 days by slit lamp biomicroscopy; format: organism-based; conditions: in vivo, topical_or_ocular, 96 h; how it was run: as §4
[29] = tested on: Staphylococcus aureus; experiment: Antimicrobial activity against methicillin resistant Staphylococcus aureus DM09809R by broth macrodilution method; format: functional; how it was run: as §1
[30] = tested on: Streptococcus; experiment: Antimicrobial activity against Streptococcus isolates by broth macrodilution method; format: functional
[31] = Selectivity index, ratio of HC50 for induction of hemolysis in New Zealand white rabbit RBC to MIC for Staphylococcus aureus DM4001
[32] = tested on: Staphylococcus aureus; experiment: Antimicrobial activity against methicillin resistant Staphylococcus aureus DM21455 by broth macrodilution method; format: functional; how it was run: as §1
[33] = tested on: Staphylococcus aureus; experiment: Antimicrobial activity against Staphylococcus aureus ATCC 29213 in absence of 4% BSA by broth macrodilution method; format: functional; how it was run: as §1
[34] = tested on: Staphylococcus aureus; experiment: Antimicrobial activity against Staphylococcus aureus DM4001 by broth macrodilution method; format: functional; how it was run: as §1
[35] = Selectivity index, ratio of HC50 for induction of hemolysis in New Zealand white rabbit RBC to MIC for Staphylococcus aureus DM21455
[36] = tested on: Staphylococcus aureus; experiment: Antimicrobial activity against epidemic methicillin resistant Staphylococcus aureus isolates by broth macrodilution method; format: functional
[37] = tested on: Lipid bilayer; experiment: Induction of vesicle leakage in DOPE/DOPG large unilamellar vesicles assessed as calcein release at 1/64 compound to lipid ratio by fluorescence assay; format: functional; how it was run: as §2
[38] = tested on: Bacillus cereus; experiment: Antimicrobial activity against Bacillus cereus ATCC 11778 by broth macrodilution method; format: functional
How it was run: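 CLSI broth macrodilution in Mueller Hinton broth. Inoculum was made by direct colony suspension from colonies on an 18−20 h tryptic soy agar plate. The value is the MIC.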

[39] = tested on: Enterococcus; experiment: Bactericidal activity against vancomycin-resistant Enterococcus isolates assessed as reduction in bacterial count 2048 ug/mL after 24 hrs by cell counting based time assay; format: functional, organism-based
How it was run: (§5)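 Time-kill at 35 °C with colonies taken from an 18−20 h tryptic soy agar plate and suspended in CA-MHB at 10^5−10^6 CFU/mL, then drug added. Aliquots taken at set times were diluted 10-fold serially in D/E neutralization broth, spread on tryptic soy agar, incubated 48−72 h at 35 °C, and colonies counted. Strains: MRSA DM21455, vanA and vanB VRE.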

[40] = tested on: Enterococcus; experiment: Bactericidal activity against vancomycin-resistant Enterococcus isolates assessed as reduction in bacterial count 2048 ug/mL after 2 hrs by cell counting based time assay; format: functional, organism-based; how it was run: as §5
[41] = tested on: Staphylococcus aureus; experiment: Bactericidal activity against Staphylococcus aureus DM21455 assessed as reduction in bacterial count 2048 ug/mL after 24 hrs by cell counting based time assay; format: functional, organism-based; how it was run: as §5
[42] = tested on: Staphylococcus aureus; experiment: Bactericidal activity against Staphylococcus aureus DM21455 assessed as reduction in bacterial count 2048 ug/mL after 2 hrs by cell counting based time assay; format: functional, organism-based; how it was run: as §5

Molecule	MIC [2] [µg/mL]	MIC [6] [µg/mL]	HC50 at 1 h [8] [µg/mL]	MIC [9] [µg/mL]	MIC [10] [µg/mL]	MIC [14] [µg/mL]	MIC [15] [µg/mL]	Selectivity Index [17]	MIC [21] [µg/mL]	MIC [23] [µg/mL]	Selectivity Index [26]	MIC [29] [µg/mL]	MIC [30] [µg/mL]	Selectivity Index [31]	MIC [32] [µg/mL]	MIC [33] [µg/mL]	MIC [34] [µg/mL]	Selectivity Index [35]	MIC [38] [µg/mL]	further results
COC(=O)C(CCCNC(=N)N)NC(=O)C(CCCNC(=N)N)NC(=O)COc1cc2oc3cc(OCC(=O)NC(CCCNC(=N)N)C(=O)NC(CCCNC(=N)N)C(=O)OC)c(OC)c(CC=C(C)C)c3c(=O)c2c(O)c1CC=C(C)C (stereo unspecified)	1.56 (≈ 1.32 µM)	2 (≈ 1.7 µM)	277	2 (≈ 1.7 µM)	12.5	2 (≈ 1.7 µM)	12.5	92	2 (≈ 1.7 µM)	1 (≈ 0.848 µM)	92	3 (≈ 2.54 µM)	2 (≈ 1.7 µM)	92	2 (≈ 1.7 µM)	3.12 (≈ 2.65 µM)	0.5 (≈ 0.424 µM)	92	3 (≈ 2.54 µM)	MIC [1]: 2 µg/mL (≈ 1.7 µM); Activity [3]: < 15%; MIC [4]: 2 µg/mL (≈ 1.7 µM); Activity [5]: 67.9%; Activity [7]: < 15%; MIC [11]: 2 µg/mL (≈ 1.7 µM); MIC [12]: 2 µg/mL (≈ 1.7 µM); MIC [13]: 2 µg/mL (≈ 1.7 µM); Retention_time [16]: 6.49 min; Activity [18]: Non-toxic; Activity [19]: Non-toxic; MIC [20]: 2 µg/mL (≈ 1.7 µM); Activity [22]: Non-toxic; Activity [24]: Active; Activity [25]: 99.2%; inhibition (INH) [27]: 99.9%; Activity [28]: Non-toxic; MIC [36]: 2 µg/mL (≈ 1.7 µM); Activity [37]: 24.6%
H-GIGKFLKKAKKFGKAFVKILKK-NH2 [PEXIGANAN]	12.5		120		200		200	2			2	25		2	12.5	12.5	12.5	2	12.5	
CN[C@H](CC(C)C)C(=O)N[C@H]1C(=O)N[C@@H](CC(N)=O)C(=O)N[C@H]2C(=O)N[C@H]3C(=O)N[C@H](C(=O)N[C@H](C(=O)O)c4cc(O)cc(O)c4-c4cc3ccc4O)[C@H](O)c3ccc(c(Cl)c3)Oc3cc2cc(c3O[C@@H]2O[C@H](CO)[C@@H](O)[C@H](O)[C@H]2O[C@H]2C[C@](C)(N)[C@H](O)[C@H](C)O2)Oc2ccc(cc2Cl)[C@H]1O [VANCOMYCIN]	0.78 (≈ 0.538 µM)	1 (≈ 0.69 µM)		0.5 (≈ 0.345 µM)	0.78	0.5 (≈ 0.345 µM)	1.56			8 (≈ 5.52 µM)			0.5 (≈ 0.345 µM)			0.78 (≈ 0.538 µM)				Activity [39]: inactive; Activity [40]: inactive; Activity [41]: inactive; Activity [42]: inactive
CCn1cc(C(=O)O)c(=O)c2cc(F)c(N3CCNCC3)cc21 [NORFLOXACIN]									2 (≈ 6.26 µM)											Ratio [24]: 64
